D1 allo mod: allosteric modulators of human D1 dopamine receptor | P21728 | HEK293 D1, CRE-luciferase, dopamine EC30 potentiation; actives deviate in either direction | B-score at 10 µM | 5.9% of 58,000 active;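 active means luminescence count or its row- and column-corrected plate score outside the 99.7% band of the plate's sample wells, on either side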
M1 agonist: agonists of M1 muscarinic receptor; CHO-M1 cells, Fluo-4 calcium fluorescence, agonist mode; active compounds read high; B-score at 10 µM; 3% of 64,000 active; AID 626;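 active means fluorescence rise, raw or as B-score row- and column-corrected plate score, outside the 99.7% band of its plate's samples, either direction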
RORA act: activators of human nuclear receptor RORA; P35398; CHO-K1 Gal4-RORA LBD luciferase reporter, luminescence; percent increase over mock-subtracted basal signal; 1.5% of 65,000 active; AID 560; activation, % at 10 µM;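 active means activation above the mean of all tested compounds plus 3 SD, cut at about 49% in these data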;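 further: 0% = DMSO-treated RORA cells and 100% = added signal equal to DMSO minus mock-transfected cells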
M1 antag: blocks the rat M1 muscarinic receptor response to acetylcholine; P08482; CHO-M1 cells, Fluo-4 calcium, ACh EC80 antagonist mode; active compounds read low; B-score at 10 µM; 3.4% of 64,000 active;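 active means calcium fluorescence response, raw or row-and-column corrected B-score, differing from the plate sample mean either way at a set confidence level, mostly lower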
SF1 activator: activates the human nuclear receptor SF-1. Q13285. CHO-K1 Gal4-SF-1 LBD luciferase reporter; % increase over DMSO SF-1-specific signal. activation, % at 10 µM. 1.9% of 65,000 active;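 active means activation above the mean activation of all tested compounds plus 3 SD, cut at about 50% in these data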
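System: CHO-K1 cells with Gal4–hSF-1 LBD chimera plus Gal4-driven luciferase; quantity: 4,000 CHO-K1 cells per well; compound: one dose, 10 µM compound, 1% DMSO; times: 20 h compound treatment, 37 °C; measured by: SteadyLite luciferase luminescence; read-out: percent activation versus DMSO; benchmarks: DMSO and mock-transfected background; replicates: one test per compound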
HePTP inh: inhibitors of human HePTP phosphatase | P35236 | recombinant HePTP phosphatase activity, OD absorbance | inhibition, % at 20 µM | 0.64% of 110,000 active | AID 521; in the data active means inhibition above about 50%;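 further: plate controls were vehicle for no effect and reference inhibitor for full effect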
Target sequence (P35236 whole entry, looked up): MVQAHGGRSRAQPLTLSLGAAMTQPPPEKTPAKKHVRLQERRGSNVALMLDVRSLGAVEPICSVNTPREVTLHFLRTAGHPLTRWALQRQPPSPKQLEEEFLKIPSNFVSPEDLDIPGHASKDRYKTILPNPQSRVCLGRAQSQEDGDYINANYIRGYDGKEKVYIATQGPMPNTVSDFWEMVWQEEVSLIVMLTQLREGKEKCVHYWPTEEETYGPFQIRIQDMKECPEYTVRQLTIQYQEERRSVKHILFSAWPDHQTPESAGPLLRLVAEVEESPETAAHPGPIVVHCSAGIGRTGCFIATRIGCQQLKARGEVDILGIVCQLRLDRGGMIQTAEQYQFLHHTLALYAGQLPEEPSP
* = called active by the depositor. An excerpt weighted towards active compounds, which were near 8.2% of everything screened.

`c1ccc(CCNc2ncnc3c2cnn3-c2ccccc2)cc1` gave D1 allo mod -1.38, M1 agonist 1.16, RORA act 55.5*, M1 antag 0 and SF1 activator 14.1.
`O=c1oc2cc([N+](=O)[O-])ccc2nc1/C=C(\O)c1cccs1` gave HePTP inh 76.1*.
Screening NC(=O)c1cc(S(=O)(=O)N2CCOCC2)ccc1Cl returned HePTP inh -7.8.
Screening Cc1cccc(OCCSc2nc3ccccc3c(=O)[nH]2)c1 returned HePTP inh 13.0.
CCN(C)c1ccc(/C=N\n2nnnc2N)cc1 was read as D1 allo mod -0.512, M1 agonist -0.426, RORA act 66.7*, M1 antag 0.447, SF1 activator 86.9* and HePTP inh 3.0.
`O=c1c2ccccc2nc(-c2ccccc2)n1CCN1CCOCC1` gave M1 agonist 0.0708, RORA act -12.4, M1 antag -0.164, SF1 activator 9.5 and HePTP inh 5.2.
For COc1nc(C)ccc1-c1noc(-c2ccccn2)n1 the results were D1 allo mod -4.06*, M1 agonist 0.656, RORA act 61.2*, M1 antag -0.124, SF1 activator 21.8 and HePTP inh -4.0.
For COC(=O)n1c(=O)oc2cc(S(=O)(=O)N3CCCCC3)ccc21 the results were D1 allo mod -6.83*, M1 agonist -0.665, RORA act -10.7, M1 antag -0.96, SF1 activator -5.0 and HePTP inh 0.7.
Screening CCCc1cc(=O)oc2cc(OCc3ccc(Cl)cc3)ccc12 returned HePTP inh -5.6.
Cc1ccc2[nH]c(=O)c(CN(Cc3nnnn3Cc3ccccc3)C3CCCC3)cc2c1 was read as D1 allo mod 0.0281, M1 agonist 0.352, RORA act -14.1, M1 antag -0.113, SF1 activator -14.7 and HePTP inh -7.9.
Cc1ccc(C)n1-c1ccc(CC(=O)O)cc1 was read as HePTP inh 102.2*.
COc1ccc(C(=O)N=c2nc3ccccn3s2)cc1 was read as D1 allo mod -4.83*, M1 agonist -0.386, RORA act -6.3, M1 antag -0.547, SF1 activator -14.4 and HePTP inh -1.7.
`Cc1cccc(NC(=O)c2cnc3scc(C)n3c2=O)c1` gave D1 allo mod 0.0785, M1 agonist 0.792, RORA act 49.8*, M1 antag 0.728, SF1 activator 48.9 and HePTP inh -12.7.
Screening O=c1cc(N2CCc3ccccc3C2)[nH]c(=O)n1-c1ccc(Cl)cc1 returned D1 allo mod -1.07, M1 agonist 0.0551, RORA act 4.4, M1 antag 0.461, SF1 activator 4.9 and HePTP inh -7.4.
COCCOC(=O)C1=C(C)NC(=S)NC1c1ccc(Cl)cc1 (stereo not drawn) was read as HePTP inh 5.0.
COc1cc(/C=c2\sc3nc4ccccc4n3c2=O)cc(I)c1OCC(=O)O was read as HePTP inh 75.3*.
CCOc1cc(/C=C2/C(=N)N3N=C(CC)SC3=NC2=O)ccc1OCc1ccc(F)cc1 was read as HePTP inh 3.1.
Screening Cc1occc1C(=O)Nc1ccc2c(c1)CCC2 returned D1 allo mod -2.18, M1 agonist 0.866, RORA act 54.8*, M1 antag -0.141, SF1 activator 74.7* and HePTP inh 12.2.
Screening O=C1NC(=S)S/C1=C\c1ccc(-c2ccc(Cl)c(C(=O)O)c2)o1 returned HePTP inh 101.1*.
For CCN1CCN(CCNC(=O)C2CCCN(Cc3nc(-c4cccc(Cl)c4)oc3C)C2)CC1 (stereo not drawn) the results were D1 allo mod -0.548, M1 agonist 0.761, RORA act 26.5, M1 antag 0.382, SF1 activator 4.2 and HePTP inh 2.2.

Screening data: PubChem BioAssay, several laboratories
